Test results published in ChEMBL document CHEMBL4513216, “Probing the Open Global Health Chemical Diversity Library for Multistage-Active Starting Points for Next-Generation Antimalarials” (ACS Infect Dis, 2020).

Test: Toxicity liver stage against HepG2, at 10uM
Assay type: cell-based
Design: test concentration 10 uM, cell line HepG2-A16-CD81EGFP
Settings: human, HepG2-A16-CD81EGFP cells; read-out: INHIBITION
Summary of the method: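 Uninfected HepG2-A16-CD81EGFP cells, 3 × 10^3 per well, 1536-well, plated on prespotted compound at 10 μM final, parasite-free screening media added to match infected plates; puromycin 10 μM positive, DMSO 0.5% negative; run in parallel with 48 h PbLuc assay at 37 °C, 5% CO2; viability by CellTiter-Glo luminescence, normalized to controls.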

Row | Compound | cytotoxicity at 10 µM [%]
1 | Cc1ccc([C@@]2(O)CC[C@@H]3CN(S(=O)(=O)C(C)C)C[C@@H]32)cc1 | -38.9
2 | CN(Cc1ccc(Cl)s1)C1CCCN(c2cccnn2)C1 (stereo unspecified) | -4.27
3 | Cc1nc(O)c2nnn(C[C@H]3CCCN3C(=O)c3ccccc3F)c2n1 | -20.4
4 | NCCC(=O)NCC1(O)CCCN(c2ccnc3cccnc23)C1 (stereo unspecified) | 0.72
5 | CC(=O)N1CCN(CCNC(=O)NC(C)Cn2ccnc2)CC1 (stereo unspecified) | 5.74
6 | CC(C)n1nccc1NC(=O)NCCc1nc2ccc(F)cc2n1C | -7.85
7 | Cc1nnc(CCNC(=O)C(c2ccc(F)cc2)N(C)C)[nH]1 (stereo unspecified) | -5.96
8 | Cn1cc(N2C[C@@H]3CN(S(=O)(=O)C4CC4)C[C@@H]3C2=O)cn1 | 1.86
9 | CCOCc1nc2c(c(N(C)Cc3snnc3C)n1)CCNCC2 | 10.7
10 | CC(O)CN(C)S(=O)(=O)c1ccc(C#N)cc1F (stereo unspecified) | -6.67
11 | CCc1ccc(NC(=O)c2cnc(N3CCCC3)nc2C)cc1 | 0.709
12 | CCN1CCC12CCN(C(=O)c1ccsc1)C2 (stereo unspecified) | -148
13 | CC1c2ncc(COCC3CC3)n2CCN1S(=O)(=O)N(C)C (stereo unspecified) | 18.4
14 | CCOc1ccc(S(=O)(=O)NC(=O)CCC2CCCO2)cc1 (stereo unspecified) | -11.5
15 | O=C1Nc2ccccc2C12CCN(Cc1cccs1)CC2 | -0.184
16 | CC(C)OCc1noc(C2CCCOC2)n1 (stereo unspecified) | 5.31
17 | Cc1noc(C)c1CNC(=O)NCCOc1ccc(F)cc1F | 0.409
18 | CCC(NC(=O)C(C)C)c1ccccc1C (stereo unspecified) | 5.81
19 | Cc1noc(C)c1CN(C)C(=O)c1n[nH]c(N)c1-c1ccccc1 | -7.46

Row | Compound | cytotoxicity at 10 µM [%]
20 | COC(=O)N1CCCC(NC(=O)NCc2nc(C)cs2)C1 (stereo unspecified) | 7.25
21 | CCC1COCCN1C(=O)CNC(=O)c1ccsc1 (stereo unspecified) | 4.53
22 | CNC(=O)[C@@H]1CN(C(=O)COC)C[C@H]1c1ccnc(N2CCCC2)n1 | 2.75
23 | COc1cccc(CC(C)NC(=O)NCc2ccn(C)c2)c1 (stereo unspecified) | 0.166
24 | CC(=O)N1CCOC[C@H](OCC(=O)N(C)C)C1 | -1.13
25 | CC1CN(C)CCN1CC(=O)NCCOc1cccc(F)c1 (stereo unspecified) | -11.7
26 | CN1CCOC(C)(C(=O)N2CCSCC2)C1 (stereo unspecified) | -9.71
27 | c1ccc2c(Cc3nnc([C@H]4CCN(C5CCOCC5)C4)o3)c[nH]c2c1 | 2.9
28 | O=C(NCc1cccs1)NCC(O)(c1cccs1)C1CC1 (stereo unspecified) | 1.66
29 | CCC(Oc1ccc(N(C)S(C)(=O)=O)cc1)C(N)=O (stereo unspecified) | -4.18
30 | Cc1c[nH]c(C2CN(Cc3ccccc3C(=O)O)CCO2)n1 (stereo unspecified) | -0.822
31 | COc1ncnc(N)c1CNCC(C)Oc1ccccc1Cl (stereo unspecified) | 0.732
32 | Cc1ccc(CNC(=O)c2ccc(F)cc2)o1 | -3.35
33 | CN(CCn1ccc2ccccc21)C(=O)Cc1n[nH]c(=O)[nH]1 | -16.4
34 | O=C1CCC(C(=O)NCc2nncn2-c2ccccc2)CN1 (stereo unspecified) | -12.7
35 | COc1ccc(CNC(Cc2ccsc2)c2ccc(C)cn2)cc1OC (stereo unspecified) | -4.88
36 | Cc1ncnc2c1CCN(C(=O)c1ccncc1)CC2 | 12
37 | CCOc1ccc(C(=O)CC(SC2CCCCC2)C(=O)O)cc1 (stereo unspecified) | 6.73
38 | CCCC(=O)N1CCC(O)(Cn2c(CC)nc3ccccc3c2=O)CC1 | -2.03

Row | Compound | cytotoxicity at 10 µM [%]
39 | COc1cc(CNCc2c(C)nn(C)c2N(C)C)ccn1 | -9.48
40 | CN(Cc1ccccn1)C(CO)c1cccc(Br)c1 (stereo unspecified) | -6.12
41 | c1cncc(-c2nccc(CN3CCCC3)n2)c1 | 2.34
42 | O=C([C@H]1CCCO1)N1CCC2(CC1)CNCc1ccccc12 | -2.57
43 | CN(C(=O)Cc1ccc(NC(=O)NC2CC2)cc1)c1ccccc1 | 6.35
44 | CN(c1ccc(CNc2ccc(Cl)cn2)cc1)S(C)(=O)=O | 5.03
45 | CC(C)COC(=O)N1CCCN(C(C)c2nnc(CC(C)C)o2)CC1 (stereo unspecified) | 8.69
46 | O=C(NC1CCCc2nc(N3CCCCC3)ncc21)C1CCCC1 (stereo unspecified) | -2.05
47 | COc1ccc(NC(=O)NCC(O)c2ccc(F)cc2F)c(OC)c1 (stereo unspecified) | 2.79
48 | CC(=O)N1CCc2[nH]cnc2C12CCN(C(=O)Cc1ccccn1)CC2 | 1.76
49 | CC1CCN(C(=O)c2ccnc(-n3cncn3)c2)c2ccccc21 (stereo unspecified) | 13
50 | Cc1oc(-c2ccsc2)nc1CNCCn1cccn1 | -3.36
51 | c1cc(CN2CCCC2c2noc(C3CC3)n2)on1 (stereo unspecified) | -0.628
52 | Cc1nc(CN(C)C2CCN(CC3CCC3)C2)no1 (stereo unspecified) | -8.19
53 | CCC(C)N(Cc1ccncc1)Cc1cccc(Cn2cccn2)c1 (stereo unspecified) | -45.1
54 | Cc1cc(=O)[nH]c(-c2cccc(CN3CCCN4CCCC4C3)c2)n1 (stereo unspecified) | 1.46
55 | CCOCc1ccc(NC(=O)N2CCOC3(CCC3)C2)cc1 | 4.29
56 | O=C(c1cccc(-c2ncc[nH]2)c1)N1CCC(N2CCCC(O)C2)CC1 (stereo unspecified) | 6.42
